Usually pIC50 stands for −log10 of the IC50, conventionally taken in molar units. A word on the ED50: it is the dose that gives a 50% effect, or the effect in half of the subjects. For orientation: pKi means the negative decadic logarithm of the Ki, by convention in mol/L. For orientation: solubility means the dissolved amount per volume that the medium holds. Read a high solubility as a readily soluble substance.

The nature of series [1]: Displacement of [3H]kainate from kainate receptor in rat cortical membrane. Type of series: cell membranes.
Series [2] can be described thus: Displacement of [3H]AMPA from AMPA receptor in rat cortical membrane in presence of cyclothiazide. Type of series: cell membranes. In general terms: In a radioligand displacement assay an active substance lowers the binding of a labelled ligand.
The subject of series [3] is Mus musculus. Put plainly: Anticonvulsant activity in ip dosed mouse assessed as inhibition of MES-induced tonic seizures. Type of series: functional.
Series [4] is described as follows: Displacement of [3H]AMPA from AMPA receptor in rat cortical membrane. Type of series: cell membranes.
Series [5] has as its target Glutamate NMDA receptor. Put plainly: Inhibition of NMDA receptor glutamate site from rat cortical membrane.
The target in series [6] is Glutamate NMDA receptor. As to the kind of experiment: Inhibition of NMDA receptor glycine site from rat cortical membrane.
The nature of series [7]: Solubility of the compound at pH 7.4. Type of series: physicochemical. To be noted: buffer.
In another series the test system is Rattus norvegicus. As to the kind of experiment: Anticonvulsant activity in po dosed rat assessed as inhibition of MES-induced tonic seizures. In kind it is functional.
For series [8], the target named is Glutamate NMDA receptor. Put plainly: Displacement of [3H](E)-3-(2-carboxy-2-phenylvinyl)-4,6-dichloro-1H-indole-2-carboxylic acid from NMDA receptor glutamate site from rat cortical membrane.
Series [9] deals with Mus musculus. Put plainly: Anticonvulsant activity in po dosed mouse assessed as inhibition of MES-induced tonic seizures. In kind it is functional. A digest of the protocol:
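Mice were dosed orally 2 h before maximal electroshock. The read-out was protection from tonic convulsions, and an ED50 was derived.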

Each structure is given as a SMILES string. pIC50, pKi: −log10 of the molar value. In brackets after ≈: the same amount, converted by molar mass. A value given as a limit tells only on which side of the number the result lay.

Consider `CN(C)S(=O)(=O)c1cc2c(N=O)c(O)[nH]c2c2c1CCCC2`, for which the pIC50 is 4.09 in [1] and 6.82 in series [2]. Moreover, the ED50 with Mus musculus [3] came out at 30 mg/kg. `CS(=O)(=O)Nn1c(=O)[nH]c2cc(Cl)ccc2c1=O`: in the series with Mus musculus [3], the median effective dose (ED50) was 40 mg/kg. Regarding `O=[N+]([O-])c1ccc2nc(O)c(O)nc2c1`, the negative logarithm of the Ki (pKi) in series [4] is 5.70. Consider `Oc1nc2ccc(-n3ccnc3)cc2nc1O`, for which, in [4], the pKi was 5.80. Still for that read-out and setting: the same measure for `Oc1nc2ccccc2nc1O`: < 4.00.

In series [4], `N#Cc1ccc2nc(O)c(O)nc2c1` gave a pKi of 5.30.

Molecule `Oc1nc2cc(-n3ccnc3)c(-n3ccnc3)cc2nc1O` gave a pKi in series [4] of 6.09.

In [4], `O=P(O)(O)CNCc1cc(Br)cc2nc(O)c(O)nc12` had a pIC50 of 5.62. Take `O=c1[nH]c2cc([N+](=O)[O-])cc(CNCP(=O)(O)O)c2[nH]c1=O`: the pIC50 in series [4] was 6.54; in series [1], 5.38; against Glutamate NMDA receptor [5] it was 6.31; at Glutamate NMDA receptor [6] it was 5.94. Moreover, in [7], the concentration in solution (solubility) came to 6600 µg/mL (≈ 20 mM). Further, the ED50 in the series with Rattus norvegicus turned out to be 5 mg/kg. For the molecule `C[C@H](NCc1cc([N+](=O)[O-])cc2nc(O)c(O)nc12)P(=O)(O)O`, the negative-log IC50 (pIC50) in series [4] is 6.77; at Glutamate NMDA receptor [8] it was 7.49. `N#Cc1cc2c(cc1[N+](=O)[O-])=NC(=O)C(=O)N=2`: the pIC50 in series [4] is 6.52; in series [1] it was 5.82; against Glutamate NMDA receptor [6] it was 4.85.

For the molecule `CCC1(C)CC(=O)NC(=O)C1` [BEMEGRIDE], the ED50 in the series with Mus musculus [9] was found to be 23.9 mg/kg.

Regarding `CN1CCc2cc3c(cc2[C@H]1[C@@H]1OC(=O)c2c1ccc1c2OCO1)OCO3` [BICUCULLINE], the median effective dose (ED50) in the series with Mus musculus [9] was found to be 14.6 mg/kg.

The record behind these values is ChEMBL document CHEMBL1212813, “alpha-Amino-3-hydroxy-5-methyl-4-isoxazolepropionic acid (AMPA) antagonists: from bench to bedside” (J Med Chem, 2010).
